{
  "source": "ChEMBL document CHEMBL1926642",
  "about": "“Relevance of the C-5 position to schweinfurthin induced cytotoxicity” (2011)",
  "assay_type_in_all_cases": "functional",
  "key": {"[1]": {"system": "ACHN", "assay": "Cytotoxicity against human ACHN cells assessed as cell growth at 10 uM after 48 hrs by sulforhodamine B assay relative to control", "conditions": "read-out: Activity", "outline": "(§1)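 Compounds went through the NCI 60 cell-line screen, whose current protocol tests first at a single dose.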"}, "[2]": {"system": "RXF 393", "assay": "Cytotoxicity against human RXF393 cells assessed as cell growth at 10 uM after 48 hrs by sulforhodamine B assay relative to control", "conditions": "RXF 393, 48 h, read-out: Activity", "outline": "as §1"}, "[3]": {"system": "SN12C", "assay": "Cytotoxicity against human SN12C cells assessed as cell growth at 10 uM after 48 hrs by sulforhodamine B assay relative to control", "conditions": "read-out: Activity", "outline": "as §1"}, "[4]": {"system": "TK-10", "assay": "Cytotoxicity against human TK10 cells assessed as cell growth at 10 uM after 48 hrs by sulforhodamine B assay relative to control", "conditions": "TK-10, 48 h, read-out: Activity"}, "[5]": {"system": "PC-3", "assay": "Cytotoxicity against human PC3 cells assessed as cell growth at 10 uM after 48 hrs by sulforhodamine B assay relative to control", "conditions": "PC-3, 48 h, read-out: Activity", "outline": "as §1"}, "[6]": {"system": "MOLT-4", "assay": "Cytotoxicity against human MOLT4 cells assessed as cell growth at 10 uM after 48 hrs by sulforhodamine B assay relative to control", "conditions": "MOLT-4, 48 h, read-out: Activity", "outline": "as §1"}, "[7]": {"system": "RPMI-8226", "assay": "Cytotoxicity against human RPMI8226 cells assessed as cell growth at 10 uM after 48 hrs by sulforhodamine B assay relative to control", "conditions": "RPMI-8226, 48 h, read-out: Activity", "outline": "as §1"}, "[8]": {"system": "NCI-H23", "assay": "Cytotoxicity against human NCI-H23 cells assessed as cell growth at 10 uM after 48 hrs by sulforhodamine B assay relative to control", "conditions": "NCI-H23, 48 h, read-out: Activity", "outline": "as §1"}, "[9]": {"system": "COLO 205", "assay": "Cytotoxicity against human COLO205 cells assessed as cell growth at 10 uM after 48 hrs by sulforhodamine B assay relative to control", "conditions": "COLO 205, 48 h, read-out: Activity", "outline": "as §1"}, "[10]": {"system": "HCC 2998", "assay": "Cytotoxicity against human HCC2998 cells assessed as cell growth at 10 uM after 48 hrs by sulforhodamine B assay relative to control", "conditions": "HCC 2998, 48 h, read-out: Activity", "outline": "as §1"}, "[11]": {"system": "SW-620", "assay": "Cytotoxicity against human SW620 cells assessed as cell growth at 10 uM after 48 hrs by sulforhodamine B assay relative to control", "conditions": "SW-620, 48 h, read-out: Activity"}, "[12]": {"system": "SF-539", "assay": "Cytotoxicity against human SF539 cells assessed as cell growth at 10 uM after 48 hrs by sulforhodamine B assay relative to control", "conditions": "SF-539, 48 h, read-out: Activity", "outline": "as §1"}, "[13]": {"system": "SNB-75", "assay": "Cytotoxicity against human SNB75 cells assessed as cell growth at 10 uM after 48 hrs by sulforhodamine B assay relative to control", "conditions": "SNB-75, 48 h, read-out: Activity"}, "[14]": {"system": "U-251", "assay": "Cytotoxicity against human U251 cells assessed as cell growth at 10 uM after 48 hrs by sulforhodamine B assay relative to control", "conditions": "U-251, 48 h, read-out: Activity"}, "[15]": {"system": "LOX IMVI", "assay": "Cytotoxicity against human LOXIMVI cells assessed as cell growth at 10 uM after 48 hrs by sulforhodamine B assay relative to control", "conditions": "read-out: Activity", "outline": "as §1"}, "[16]": {"system": "Malme-3M", "assay": "Cytotoxicity against human MALME-3M cells assessed as cell growth at 10 uM after 48 hrs by sulforhodamine B assay relative to control", "conditions": "read-out: Activity", "outline": "as §1"}, "[17]": {"system": "M14", "assay": "Cytotoxicity against human M14 cells assessed as cell growth at 10 uM after 48 hrs by sulforhodamine B assay relative to control", "conditions": "M14, 48 h, read-out: Activity", "outline": "as §1"}, "[18]": {"system": "MDA-MB-435", "assay": "Cytotoxicity against human MDA-MB-435 cells assessed as cell growth at 10 uM after 48 hrs by sulforhodamine B assay relative to control", "conditions": "MDA-MB-435, 48 h, read-out: Activity", "outline": "as §1"}, "[19]": {"system": "SK-MEL-5", "assay": "Cytotoxicity against human SK-MEL-5 cells assessed as cell growth at 10 uM after 48 hrs by sulforhodamine B assay relative to control", "conditions": "SK-MEL-5, 48 h, read-out: Activity", "outline": "as §1"}, "[20]": {"system": "UACC-62", "assay": "Cytotoxicity against human UACC62 cells assessed as cell growth at 10 uM after 48 hrs by sulforhodamine B assay relative to control", "conditions": "UACC-62, 48 h, read-out: Activity"}, "[21]": {"system": "OVCAR-8", "assay": "Cytotoxicity against human OVCAR8 cells assessed as cell growth at 10 uM after 48 hrs by sulforhodamine B assay relative to control", "conditions": "OVCAR-8, 48 h, read-out: Activity", "outline": "as §1"}, "[22]": {"system": "A498", "assay": "Cytotoxicity against human A498 cells assessed as cell growth at 10 uM after 48 hrs by sulforhodamine B assay relative to control", "conditions": "A498, 48 h, read-out: Activity", "outline": "as §1"}},
  "data": [
    {"smiles": "COc1cc(/C=C/c2cc(Br)c3c(c2)C[C@@H]2C(C)(C)[C@H](O)CC[C@@]2(C)O3)cc(O)c1C/C=C(\\C)CCC=C(C)C", "values": [
      {"measurement": "growth at 10 µM", "setting": "[1]", "result": 104, "unit": "%"},
      {"measurement": "growth at 10 µM", "setting": "[2]", "result": 80.7, "unit": "%"},
      {"measurement": "growth at 10 µM", "setting": "[3]", "result": 101, "unit": "%"},
      {"measurement": "growth at 10 µM", "setting": "[4]", "result": 113, "unit": "%"},
      {"measurement": "growth at 10 µM", "setting": "[5]", "result": 87.6, "unit": "%"},
      {"measurement": "growth at 10 µM", "setting": "[6]", "result": 74.1, "unit": "%"},
      {"measurement": "growth at 10 µM", "setting": "[7]", "result": 75, "unit": "%"},
      {"measurement": "growth at 10 µM", "setting": "[8]", "result": 103, "unit": "%"},
      {"measurement": "growth at 10 µM", "setting": "[9]", "result": 126, "unit": "%"},
      {"measurement": "growth at 10 µM", "setting": "[10]", "result": 103, "unit": "%"},
      {"measurement": "growth at 10 µM", "setting": "[11]", "result": 119, "unit": "%"},
      {"measurement": "growth at 10 µM", "setting": "[12]", "result": 91.2, "unit": "%"},
      {"measurement": "growth at 10 µM", "setting": "[13]", "result": 91.2, "unit": "%"},
      {"measurement": "growth at 10 µM", "setting": "[14]", "result": 86.3, "unit": "%"},
      {"measurement": "growth at 10 µM", "setting": "[15]", "result": 105, "unit": "%"},
      {"measurement": "growth at 10 µM", "setting": "[16]", "result": 115, "unit": "%"},
      {"measurement": "growth at 10 µM", "setting": "[17]", "result": 107, "unit": "%"},
      {"measurement": "growth at 10 µM", "setting": "[18]", "result": 109, "unit": "%"},
      {"measurement": "growth at 10 µM", "setting": "[19]", "result": 99.3, "unit": "%"},
      {"measurement": "growth at 10 µM", "setting": "[20]", "result": 104, "unit": "%"},
      {"measurement": "growth at 10 µM", "setting": "[21]", "result": 108, "unit": "%"},
      {"measurement": "growth at 10 µM", "setting": "[22]", "result": 94.7, "unit": "%"}
    ]},
    {"smiles": "COCc1cc(/C=C/c2cc(O)c(C/C=C(\\C)CCC=C(C)C)c(OC)c2)cc2c1O[C@]1(C)CC[C@@H](O)C(C)(C)[C@H]1C2", "values": [
      {"measurement": "growth at 10 µM", "setting": "[1]", "result": 103, "unit": "%"},
      {"measurement": "growth at 10 µM", "setting": "[2]", "result": 88, "unit": "%"},
      {"measurement": "growth at 10 µM", "setting": "[3]", "result": 96.2, "unit": "%"},
      {"measurement": "growth at 10 µM", "setting": "[5]", "result": 79, "unit": "%"},
      {"measurement": "growth at 10 µM", "setting": "[6]", "result": 70.4, "unit": "%"},
      {"measurement": "growth at 10 µM", "setting": "[7]", "result": 65.9, "unit": "%"},
      {"measurement": "growth at 10 µM", "setting": "[8]", "result": 100, "unit": "%"},
      {"measurement": "growth at 10 µM", "setting": "[9]", "result": 130, "unit": "%"},
      {"measurement": "growth at 10 µM", "setting": "[10]", "result": 99.3, "unit": "%"},
      {"measurement": "growth at 10 µM", "setting": "[11]", "result": 129, "unit": "%"},
      {"measurement": "growth at 10 µM", "setting": "[12]", "result": 89.9, "unit": "%"},
      {"measurement": "growth at 10 µM", "setting": "[13]", "result": 84.2, "unit": "%"},
      {"measurement": "growth at 10 µM", "setting": "[14]", "result": 83.6, "unit": "%"},
      {"measurement": "growth at 10 µM", "setting": "[15]", "result": 92.7, "unit": "%"},
      {"measurement": "growth at 10 µM", "setting": "[17]", "result": 117, "unit": "%"},
      {"measurement": "growth at 10 µM", "setting": "[18]", "result": 120, "unit": "%"},
      {"measurement": "growth at 10 µM", "setting": "[19]", "result": 108, "unit": "%"},
      {"measurement": "growth at 10 µM", "setting": "[20]", "result": 90.7, "unit": "%"},
      {"measurement": "growth at 10 µM", "setting": "[21]", "result": 103, "unit": "%"},
      {"measurement": "growth at 10 µM", "setting": "[22]", "result": 140, "unit": "%"}
    ]}
  ]
}
